In ChEMBL document CHEMBL5661979, “Pharmacological inhibition of BMK1 suppresses tumor growth through promyelocytic leukemia protein” (Cancer Cell, 2010):

Legend:
Assay type in all cases: subcellular
Scaffold protein ILK = Scaffold protein ILK (Homo sapiens, UniProt Q13418); assay: Inhibition of ILK in human HeLa cells lysate pre incubated for 15 mins followed by ATP acyl phosphate probe addition and measured after 10 mins by LC-MS/MS analysis
[1] = Inhibition of PCTAIRE2/ICK in human HeLa cells lysate pre incubated for 15 mins followed by ADP acyl phosphate probe addition and measured after 10 mins by LC-MS/MS analysis
[2] = molecular target: T1, Serine/threonine-protein kinase 4 (Homo sapiens) (UniProt Q13043); assay: Inhibition of MST1 in human HeLa cells lysate at 10 uM pre incubated for 15 mins followed by ADP acyl phosphate probe addition and measured after 10 mins by LC-MS/MS analysis relative to control; details: time 25.0 min
T1 sequence (whole entry): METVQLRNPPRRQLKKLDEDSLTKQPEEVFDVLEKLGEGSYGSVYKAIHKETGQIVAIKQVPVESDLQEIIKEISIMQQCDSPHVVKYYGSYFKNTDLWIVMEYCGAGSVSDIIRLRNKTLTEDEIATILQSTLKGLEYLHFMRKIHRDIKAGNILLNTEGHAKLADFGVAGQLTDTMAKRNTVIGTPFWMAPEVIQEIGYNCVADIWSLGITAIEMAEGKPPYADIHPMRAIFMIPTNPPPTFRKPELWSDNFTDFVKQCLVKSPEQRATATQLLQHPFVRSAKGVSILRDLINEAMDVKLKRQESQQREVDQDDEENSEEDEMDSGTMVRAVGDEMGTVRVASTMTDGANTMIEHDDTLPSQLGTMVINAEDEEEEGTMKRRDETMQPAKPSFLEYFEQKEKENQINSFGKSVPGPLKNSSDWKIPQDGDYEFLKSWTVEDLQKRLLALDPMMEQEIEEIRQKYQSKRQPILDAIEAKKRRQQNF

[3] = molecular target: T2, Serine/threonine-protein kinase D3 (Homo sapiens) (UniProt O94806); assay: Inhibition of PKD3 in human HeLa cells lysate at 10 uM pre incubated for 15 mins followed by ADP acyl phosphate probe addition and measured after 10 mins by LC-MS/MS analysis relative to control; details: time 25.0 min
T2 sequence (whole entry): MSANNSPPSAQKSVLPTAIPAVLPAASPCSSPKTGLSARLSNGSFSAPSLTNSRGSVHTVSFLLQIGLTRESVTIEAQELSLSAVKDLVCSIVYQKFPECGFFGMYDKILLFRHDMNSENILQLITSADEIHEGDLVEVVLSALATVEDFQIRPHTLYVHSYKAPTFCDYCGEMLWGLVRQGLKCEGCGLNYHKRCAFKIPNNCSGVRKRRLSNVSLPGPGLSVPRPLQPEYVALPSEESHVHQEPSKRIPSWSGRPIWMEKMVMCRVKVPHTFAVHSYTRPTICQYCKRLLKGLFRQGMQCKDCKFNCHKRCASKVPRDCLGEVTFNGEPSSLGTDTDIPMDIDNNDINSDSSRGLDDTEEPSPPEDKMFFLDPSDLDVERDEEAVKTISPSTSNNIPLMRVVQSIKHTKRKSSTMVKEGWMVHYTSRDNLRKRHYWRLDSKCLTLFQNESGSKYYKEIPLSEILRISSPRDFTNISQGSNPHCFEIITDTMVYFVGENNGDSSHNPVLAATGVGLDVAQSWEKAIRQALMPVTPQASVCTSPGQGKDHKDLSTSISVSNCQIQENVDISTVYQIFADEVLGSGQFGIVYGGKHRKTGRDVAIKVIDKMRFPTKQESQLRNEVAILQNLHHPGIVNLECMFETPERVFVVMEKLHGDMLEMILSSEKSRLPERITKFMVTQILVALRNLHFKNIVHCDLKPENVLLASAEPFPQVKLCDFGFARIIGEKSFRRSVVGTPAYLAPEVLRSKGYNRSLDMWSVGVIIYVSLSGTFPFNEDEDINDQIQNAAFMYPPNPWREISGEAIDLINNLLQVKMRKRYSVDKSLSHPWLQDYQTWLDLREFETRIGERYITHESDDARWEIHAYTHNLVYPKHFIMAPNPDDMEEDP

[4] = molecular target: MAP/microtubule affinity-regulating kinase 3 (Homo sapiens, UniProt P27448); assay: Inhibition of MARK3 in human HeLa cells lysate at 2 uM pre incubated for 15 mins followed by ADP acyl phosphate probe addition and measured after 10 mins by LC-MS/MS analysis relative to control; details: time 25.0 min
[5] = molecular target: IKK epsilon/TBK1 (Homo sapiens) (UniProt Q14164+Q9UHD2); assay: Inhibition of IKKE/TBK1 in human HeLa cells lysate at 2 uM pre incubated for 15 mins followed by ADP acyl phosphate probe addition and measured after 10 mins by LC-MS/MS analysis relative to control; details: time 25.0 min
[6] = molecular target: Calcium/calmodulin-dependent protein kinase type 1D (Homo sapiens, UniProt Q8IU85); assay: Inhibition of CAMK1d in human HeLa cells lysate at 50 uM pre incubated for 15 mins followed by ATP acyl phosphate probe addition and measured after 10 mins by LC-MS/MS analysis relative to control; details: time 25.0 min
How it was run: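 KiNativ-type profiling in HeLa lysate (5 mg/mL total protein). Lysate preincubated 15 min with inhibitor at 50, 10, 2, 0.8 or 0 μM, then ATP or ADP acylphosphate probe added (5 μM final) for 10 min. Reaction stopped with urea and analysed by targeted MS, using up to four fragment ions per kinase peptide-probe conjugate. % inhibition calculated against untreated lysate. Duplicate reactions.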

[7] = molecular target: Cyclin-dependent kinase 9 (Homo sapiens, UniProt P50750); assay: Inhibition of CDK9 in human HeLa cells lysate at 10 uM pre incubated for 15 mins followed by ATP acyl phosphate probe addition and measured after 10 mins by LC-MS/MS analysis relative to control; details: time 25.0 min
How it was run: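 KiNativ profiling in HeLa lysate (5 mg/mL total protein). Lysate incubated 15 min with inhibitor at 50, 10, 2, 0.8 or 0 μM. ATP or ADP acylphosphate probe then added (5 μM final) and reacted 10 min. Reaction stopped with urea and analysed by targeted MS, using up to four fragment ions per kinase peptide-probe conjugate. % inhibition taken against untreated lysate. Run in duplicate.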

[8] = molecular target: T3, Phosphatidylinositol 5-phosphate 4-kinase type-2 alpha (Homo sapiens) (UniProt P48426); assay: Inhibition of PIP5K2A in human HeLa cells lysate at 2 uM pre incubated for 15 mins followed by ATP acyl phosphate probe addition and measured after 10 mins by LC-MS/MS analysis relative to control; details: time 25.0 min
T3 sequence (whole entry): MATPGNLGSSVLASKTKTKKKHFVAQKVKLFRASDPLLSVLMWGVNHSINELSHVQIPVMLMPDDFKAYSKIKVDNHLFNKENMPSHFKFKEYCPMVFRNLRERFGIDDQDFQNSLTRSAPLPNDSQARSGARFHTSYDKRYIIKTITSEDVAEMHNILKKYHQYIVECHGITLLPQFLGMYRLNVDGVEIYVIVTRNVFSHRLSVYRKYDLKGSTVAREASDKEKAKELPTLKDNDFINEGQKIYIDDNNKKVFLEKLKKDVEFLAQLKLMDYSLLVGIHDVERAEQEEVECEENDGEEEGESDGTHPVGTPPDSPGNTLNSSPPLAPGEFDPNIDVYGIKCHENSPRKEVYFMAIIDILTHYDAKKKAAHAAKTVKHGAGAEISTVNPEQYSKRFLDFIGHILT

Sequence of Scaffold protein ILK (Q13418 whole entry): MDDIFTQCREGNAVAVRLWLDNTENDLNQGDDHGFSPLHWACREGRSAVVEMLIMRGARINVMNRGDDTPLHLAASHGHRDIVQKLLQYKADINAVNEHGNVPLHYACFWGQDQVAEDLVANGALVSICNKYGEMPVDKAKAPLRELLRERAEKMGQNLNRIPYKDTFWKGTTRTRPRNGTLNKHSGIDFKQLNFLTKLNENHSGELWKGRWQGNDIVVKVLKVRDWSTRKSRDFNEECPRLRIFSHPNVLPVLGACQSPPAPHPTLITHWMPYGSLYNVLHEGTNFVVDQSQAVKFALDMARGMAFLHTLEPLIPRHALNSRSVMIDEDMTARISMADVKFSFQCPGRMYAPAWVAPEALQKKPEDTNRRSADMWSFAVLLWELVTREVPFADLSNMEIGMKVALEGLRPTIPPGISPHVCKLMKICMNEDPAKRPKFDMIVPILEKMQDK
Sequence of Cyclin-dependent kinase 9 (P50750 whole entry, the tested form may be a part): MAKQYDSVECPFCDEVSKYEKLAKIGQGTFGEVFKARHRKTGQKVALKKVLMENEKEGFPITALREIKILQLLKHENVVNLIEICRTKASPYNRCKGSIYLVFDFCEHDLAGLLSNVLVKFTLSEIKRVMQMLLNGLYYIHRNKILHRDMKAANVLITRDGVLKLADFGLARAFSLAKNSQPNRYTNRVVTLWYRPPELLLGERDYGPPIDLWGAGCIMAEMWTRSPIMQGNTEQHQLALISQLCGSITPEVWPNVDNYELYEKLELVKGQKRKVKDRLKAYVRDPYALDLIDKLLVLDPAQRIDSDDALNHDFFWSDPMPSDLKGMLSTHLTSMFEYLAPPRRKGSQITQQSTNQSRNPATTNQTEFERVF
Sequence of Calcium/calmodulin-dependent protein kinase type 1D (Q8IU85 whole entry, looked up, the tested form may be a part): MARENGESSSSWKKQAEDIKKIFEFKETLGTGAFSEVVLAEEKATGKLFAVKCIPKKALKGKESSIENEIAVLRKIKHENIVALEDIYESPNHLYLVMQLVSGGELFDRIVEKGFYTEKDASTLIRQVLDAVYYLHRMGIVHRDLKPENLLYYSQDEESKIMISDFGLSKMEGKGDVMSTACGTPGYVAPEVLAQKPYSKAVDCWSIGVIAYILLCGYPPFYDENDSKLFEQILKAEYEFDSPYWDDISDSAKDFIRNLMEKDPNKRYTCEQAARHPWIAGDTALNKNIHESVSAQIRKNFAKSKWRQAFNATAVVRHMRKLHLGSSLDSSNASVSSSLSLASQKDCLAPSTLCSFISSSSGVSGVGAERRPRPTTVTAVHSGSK
Sequence of MAP/microtubule affinity-regulating kinase 3 (P27448 whole entry, looked up): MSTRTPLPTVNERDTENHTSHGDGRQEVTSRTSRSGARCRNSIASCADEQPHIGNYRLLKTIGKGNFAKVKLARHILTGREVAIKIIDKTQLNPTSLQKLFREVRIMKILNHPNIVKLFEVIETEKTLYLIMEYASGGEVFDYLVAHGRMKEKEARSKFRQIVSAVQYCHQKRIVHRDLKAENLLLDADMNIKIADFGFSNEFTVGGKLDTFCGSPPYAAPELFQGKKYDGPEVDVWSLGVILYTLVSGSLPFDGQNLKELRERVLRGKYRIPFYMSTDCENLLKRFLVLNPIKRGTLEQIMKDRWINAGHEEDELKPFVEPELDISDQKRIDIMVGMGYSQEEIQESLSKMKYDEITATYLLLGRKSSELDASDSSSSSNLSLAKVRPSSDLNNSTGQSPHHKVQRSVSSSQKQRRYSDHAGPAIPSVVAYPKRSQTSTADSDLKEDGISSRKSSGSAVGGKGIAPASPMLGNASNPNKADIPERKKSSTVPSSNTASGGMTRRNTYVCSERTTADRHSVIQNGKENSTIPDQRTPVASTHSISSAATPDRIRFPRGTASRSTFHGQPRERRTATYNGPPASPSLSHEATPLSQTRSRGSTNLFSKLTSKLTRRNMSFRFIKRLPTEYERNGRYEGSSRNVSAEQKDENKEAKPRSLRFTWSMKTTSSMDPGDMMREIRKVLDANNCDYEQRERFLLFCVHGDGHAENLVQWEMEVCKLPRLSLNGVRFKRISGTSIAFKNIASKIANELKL

CCOc1cc(N2CCC(O)CC2)ccc1Nc1ncc2c(n1)N(C)c1ccccc1C(=O)N2C
IC50 (Scaffold protein ILK): > 50 µM | IC50 [1]: > 50 µM | inhibition [2]: 30.1% | inhibition [3]: -6% | inhibition [4]: -3.4% | inhibition [5]: -2.6% | inhibition [6]: -3.1% | inhibition [7]: -4.1% | inhibition [8]: -4.6%
